{"source": "paper PMC4065498", "about": "(Chemical research in toxicology, 2010)", "key": {"[1]": {"system": "THP1 foam cells", "assay": "Endogenous 2AG produced by cholesterol-loaded THP1 macrophages", "format": "cell-based, human", "settings": "24 h"}, "[2]": {"system": "lipid glyceryl ester hydrolase activities of THP1 monocyte lysates"}, "[3]": {"system": "31-32kDa enzyme in THP1 lysates", "assay": "Activity-based protein profiling with FP-biotin in THP1 lysate: 31-32kDa enzyme", "format": "biochemical, human", "summary_of_the_method": "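THP1 monocyte lysate (1 mg/ml protein in 50 mM Tris-HCl, pH 7.4) was labelled with 2 μM FP-biotin for 1 h at room temperature. Irreversible inhibitors were preincubated for 30 min (37°C) before the probe. For the reversible inhibitor, lysate received inhibitor, then 0.2 μM FP-biotin for 7.5 min, short of full labelling. Reactions were stopped in reducing SDS loading buffer (95°C, 5 min), run on SDS-PAGE and blotted with avidin-HRP.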"}, "[4]": {"system": "THP1 macrophages", "assay": "PG-G and 2AG levels in LPS-primed THP1 macrophages stimulated with ionomycin", "format": "cell-based, human", "settings": "oxon 1 μM, ionomycin 5 μM"}, "[5]": {"target": "T1, recombinant human MAGL (Homo sapiens, UniProt Q99685)", "T1 sequence (Q99685 1-303)": "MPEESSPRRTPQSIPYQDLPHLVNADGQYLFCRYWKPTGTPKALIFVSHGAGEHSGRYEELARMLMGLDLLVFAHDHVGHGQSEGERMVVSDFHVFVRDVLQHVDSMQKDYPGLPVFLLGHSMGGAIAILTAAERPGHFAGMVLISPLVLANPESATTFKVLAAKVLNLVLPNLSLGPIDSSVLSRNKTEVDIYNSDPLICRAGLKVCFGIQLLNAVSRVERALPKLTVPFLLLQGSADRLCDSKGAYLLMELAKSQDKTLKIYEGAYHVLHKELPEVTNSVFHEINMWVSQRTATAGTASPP", "format": "biochemical", "settings": "2AG substrate"}, "[6]": {"target": "T2, recombinant human CES1 (Homo sapiens, UniProt P23141)", "T2 sequence (P23141 18-567)": "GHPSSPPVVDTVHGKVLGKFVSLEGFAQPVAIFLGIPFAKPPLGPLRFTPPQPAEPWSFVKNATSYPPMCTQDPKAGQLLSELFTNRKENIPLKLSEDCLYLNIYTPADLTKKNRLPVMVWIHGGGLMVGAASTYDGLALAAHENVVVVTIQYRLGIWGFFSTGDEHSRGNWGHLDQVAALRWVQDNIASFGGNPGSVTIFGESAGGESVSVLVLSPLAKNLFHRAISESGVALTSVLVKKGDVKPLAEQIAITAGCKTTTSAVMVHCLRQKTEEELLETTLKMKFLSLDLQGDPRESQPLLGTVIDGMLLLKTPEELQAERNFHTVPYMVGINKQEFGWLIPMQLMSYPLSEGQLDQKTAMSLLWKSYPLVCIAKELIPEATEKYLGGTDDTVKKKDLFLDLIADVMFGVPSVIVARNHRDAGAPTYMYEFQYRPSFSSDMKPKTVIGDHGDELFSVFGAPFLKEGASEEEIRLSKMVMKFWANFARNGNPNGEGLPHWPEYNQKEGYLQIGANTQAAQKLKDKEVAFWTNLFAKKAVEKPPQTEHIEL", "format": "biochemical", "settings": "2AG substrate"}}, "data": [{"substance": "chlorpyrifos oxon [CPO]", "values": [{"measurement": "amount of 2AG in culture medium relative to control group", "setting": "[1]; oxon 1 μM", "result": 2.5, "unit": "fold"}, {"measurement": "amount of 2AG in culture medium relative to control group", "setting": "[1]; oxon 10 μM", "result": 8.1, "unit": "fold"}, {"measurement": "inhibition of PGE2-G hydrolysis activity in THP1 cell lysate", "setting": "[2]; oxon 1 μM", "result": "near complete inhibition"}, {"measurement": "inhibition of hydrolysis of exogenous 2AG in THP1 lysate", "setting": "[2]; oxon 1 μM, 2AG 10 μM", "result": 49, "unit": "%"}, {"measurement": "inhibition of 2AG hydrolysis activity in THP1 lysate", "setting": "[2]; oxon 10 μM", "result": 72, "unit": "%"}, {"measurement": "knock down of 2AG hydrolysis activity in THP1 monocyte lysate", "setting": "[2]; oxon 500 μM", "result": 94, "unit": "%"}, {"measurement": "concentration needed to reduce activity of the 31-32kDa enzyme toward FP-biotin", "setting": "[3]", "result": "> 10", "unit": "µM"}, {"measurement": "PGF2α-G, PGE2-G, and 2AG levels compared to vehicle-treated cells following ionomycin stimulation", "setting": "[4]", "result": "significantly elevated"}, {"measurement": "inhibition of recombinant MAGL (in words)", "setting": "[5]", "result": "potently inhibit"}, {"measurement": "inhibition of recombinant CES1 (in words)", "setting": "[6]", "result": "potently inhibit"}]}]}
